Data published in ChEMBL document CHEMBL3407346, “Design, synthesis, and biological evaluation of sulfonyl acrylonitriles as novel inhibitors of cancer metastasis and spread” (J Med Chem, 2015).
The source made the active and inactive calls. The rule behind the calls is not given here.

What was measured:
A2780 [1] = test: Induction of apoptosis in human A2780 cells assessed as increased cellular levels of cleaved PARP at 5 uM after 4 hrs by immunoblot analysis; format: functional, cell-based
Outline: (§1)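 A2780 cells were suspended and allowed to adhere for 4 h with DMSO or test compound (5 µM in DMSO). Cells were collected and lysed, lysates normalised for total protein, and cleaved PARP and cleaved caspase 3 detected by immunoblot with actin as loading control. A sulfide analog served as negative control.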

A2780 [2] = test: Induction of apoptosis in human A2780 cells assessed as increased cellular levels of cleaved caspase 3 at 5 uM after 4 hrs by immunoblot analysis; format: functional, cell-based; outline: as §1
[3] = Cytotoxicity against human BxPC3 cells co-cultured with human mesothelial cells at 10 uM after 4 hrs by firefly luciferase assay relative to control; format: functional, BXPC-3
Outline: (§2)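 Co-culture of luciferase-transduced cancer cells (puromycin/G418-selected retroviral pLuc) with confluent human mesothelial monolayers. Suspended cancer cells plus 10 µM compound (final) or DMSO were overlaid for 4 h. Non-adherent cells were washed off and surviving adherent cells quantified by firefly luciferase luminescence. Efficacy = treated/DMSO luminescence ratio; mean±SEM, n=3.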

A2780 [4] = test: Cytotoxicity against human A2780 cells co-cultured with human mesothelial cells at 10 uM after 4 hrs by firefly luciferase assay relative to control; format: functional; outline: as §2
[5] = Cytotoxicity against human SU86 cells co-cultured with human mesothelial cells at 10 uM after 4 hrs by firefly luciferase assay relative to control; format: functional; outline: as §2
[6] = Cytotoxicity against human SKOV3 cells co-cultured with human mesothelial cells at 10 uM after 4 hrs by firefly luciferase assay relative to control; format: functional, SK-OV-3; outline: as §2
A2780 [7] = test: Cytotoxicity against human A2780 cells co-cultured with human mesothelial cells after 4 hrs by firefly luciferase assay relative to control; format: functional, cell-based; details: A2780, 4 h
Outline: (§3)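 Luciferase-expressing cancer cells in suspension were treated with a series of compound concentrations or DMSO, overlaid on confluent human mesothelial monolayers for 4 h, and washed to remove non-adherent cells. Surviving adherent cells were read by luciferase luminescence relative to vehicle, and EC50 was derived from the concentration series.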

[8] = Cytotoxicity against human SU86 cells co-cultured with human mesothelial cells after 4 hrs by firefly luciferase assay relative to control; format: functional, cell-based; outline: as §3
[9] = Cytotoxicity against human BxPC3 cells co-cultured with human mesothelial cells after 4 hrs by firefly luciferase assay relative to control; format: functional, cell-based; details: BXPC-3, 4 h; outline: as §3
[10] = Cytotoxicity against human SKOV3 cells co-cultured with human mesothelial cells after 4 hrs by firefly luciferase assay relative to control; format: functional, cell-based; details: SK-OV-3, 4 h; outline: as §3
HT-29 = test: Reduction of cellular GSH level in human HT-29 cells incubated for 30 mins followed by co-culturing with human mesothelial cells measured after 5 hrs by […]; format: functional, cell-based
[11] = Glutathione reactivity assessed as reduction in detectable GSH level by Ellman's reagent-based assay
Outline: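 Glutathione was measured with a commercial kit per the manufacturer's instructions, with TNB production rate proportional to GSH. Cell-free GSH was tested with compounds, and HT-29 luciferase cell lysates were assayed after compound exposure.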

Structure (SMILES)	Ratio [3]	Ratio (A2780 [4])	Ratio [5]	Ratio [6]	other results
CC(C)(C)c1ccc(S/C=C/C#N)cc1	–	–	–	–	Activity (A2780 [1]): inactive; Activity (A2780 [2]): inactive
N#C/C=C/S(=O)(=O)c1ccc(C2(C(=O)NC3CCCCC3)CCOCC2)cc1	0.67	1.12	1	0.88	–
CC(C)(C)c1ccc2cc(S(=O)(=O)/C=C/C#N)ccc2n1	0.22	0.04	0.45	0.35	–
CC(C)(C(=O)NCCc1ccccc1)c1ccc(S(=O)(=O)/C=C/C#N)cc1	0.15	0.1	0.29	0.56	–
CC(C)(C(=O)NCc1ccc(S(C)(=O)=O)cc1)c1ccc(S(=O)(=O)/C=C/C#N)cc1	0.99	0.95	1.09	0.78	–
Cc1ccc(O)c(NC(=O)COc2ccc(S(=O)(=O)/C=C/C#N)cc2C(C)(C)C)c1	0.1	0.05	0.38	0.24	EC50 (A2780 [7]): 2.4 µM; EC50 [8]: 8 µM; EC50 [9]: 3.8 µM; EC50 [10]: 6.6 µM
Cc1cnc(C(C)(C)c2ccc(S(=O)(=O)/C=C/C#N)cc2)o1	0.09	0.03	0.37	0.26	–
COCCOCc1ccc(NC(=O)C(C)(C)c2ccc(S(=O)(=O)/C=C/C#N)cc2)cc1	0.4	0.26	0.66	0.6	–
CC(C)(C(=O)N[C@H]1CCCCNC1=O)c1ccc(S(=O)(=O)/C=C/C#N)cc1	0.82	0.84	0.97	0.85	–
N#C/C=C/S(=O)(=O)c1ccc(C2(C(=O)Nc3ccccc3)CCOCC2)cc1	0.85	0.87	0.92	0.97	–
CC(C)(c1ccc(S(=O)(=O)/C=C/C#N)cc1)c1nnc(Nc2ccccc2)o1	0.39	0.22	0.62	0.65	–
CC(C)(C)c1cccc(S(=O)(=O)/C=C/C#N)c1	0.08	0.1	0.13	0.35	–
CC(C)(C(=O)NCc1ccc(F)cc1)c1ccc(S(=O)(=O)/C=C/C#N)cc1	0.23	0.11	0.18	0.6	Activity (HT-29): Active; Activity [11]: Active
COc1ccccc1CNC(=O)C(C)(C)c1ccc(S(=O)(=O)/C=C/C#N)cc1	0.07	0.01	0.21	0.27	–
N#C/C=C/S(=O)(=O)c1ccc(C2(C(=O)NCc3ccc(F)cc3)CC2)cc1	0.34	0.06	0.64	0.43	–
CC(C)(C)c1cc(S(=O)(=O)/C=C/C#N)ccc1OCC(=O)O	0.81	1.05	0.97	0.92	–
C/C=C/S(=O)(=O)c1ccc(C(C)(C)C)cc1	–	–	–	–	Activity (HT-29): inactive; Activity [11]: inactive
CC(C)(c1ccc(S(=O)(=O)/C=C/C#N)cc1)c1nc2ccccc2[nH]1	1.01	1.07	1.04	1.1	–
CN(Cc1ccccc1)C(=O)C(C)(C)c1ccc(S(=O)(=O)/C=C/C#N)cc1	0.12	0.06	0.24	0.5	Activity (HT-29): Active; Activity [11]: Active
CC(C)(C(=O)NCC#Cc1ccccc1)c1ccc(S(=O)(=O)/C=C/C#N)cc1	0.14	0.07	0.5	0.4	–
CC(C)(C(=O)Nc1ccccc1)c1ccc(S(=O)(=O)/C=C/C#N)cc1	0.22	0.17	0.52	0.55	–

Structure (SMILES)	Ratio [3]	Ratio (A2780 [4])	Ratio [5]	Ratio [6]	other results
CC(C)(C(=O)NCc1cccc(F)c1)c1ccc(S(=O)(=O)/C=C/C#N)cc1	0.17	0.05	0.24	0.3	–
C[C@H](NC(=O)C(C)(C)c1ccc(S(=O)(=O)/C=C/C#N)cc1)c1ccccc1	0.27	0.13	0.32	0.67	–
CN(Cc1ccc(F)cc1)C(=O)C(C)(C)c1ccc(S(=O)(=O)/C=C/C#N)cc1	0.11	0.02	0.23	0.22	–
N#C/C=C/S(=O)(=O)c1ccc(C2(C(=O)NCc3ccc(Cl)cc3)CCC2)cc1	0.21	0.13	0.36	0.3	–
Cc1ccc2oc(COc3ccc(S(=O)(=O)/C=C/C#N)cc3C(C)(C)C)nc2c1	0.24	0.09	0.56	0.36	–
C=CS(=O)(=O)c1ccc(C(C)(C)C)cc1	–	–	–	–	Activity (HT-29): inactive; Activity [11]: inactive
CC(C)(C(=O)NC1CCCCC1)c1ccc(S(=O)(=O)/C=C/C#N)cn1	0.16	0.16	0.61	0.58	–
CC(C)(C)c1cc(S(=O)(=O)/C=C/C#N)ccc1OCC(=O)NCc1ccc(F)cc1	0.1	0.02	0.28	0.23	–
CC(C)(C(=O)NCc1ccc(S(N)(=O)=O)cc1)c1ccc(S(=O)(=O)/C=C/C#N)cc1	1	1	1.11	0.96	–
C[C@@H](NC(=O)C(C)(C)c1ccc(S(=O)(=O)/C=C/C#N)cc1)c1ccccc1	0.21	0.1	0.21	0.64	–
CC(C)(C(=O)NCc1ccc(-n2cccn2)cc1)c1ccc(S(=O)(=O)/C=C/C#N)cc1	0.48	0.34	0.49	0.84	–
CCNc1nnc(C(C)(C)c2ccc(S(=O)(=O)/C=C/C#N)cc2)o1	1.02	0.86	0.96	1.12	–
COc1cccc(CNC(=O)C(C)(C)c2ccc(S(=O)(=O)/C=C/C#N)cc2)c1	0.09	0.03	0.3	0.25	–
N#C/C=C/S(=O)(=O)c1ccc(C2(C(=O)NCc3ccc(Cl)cc3)CCOCC2)cc1	0.3	0.46	0.66	0.71	–
N#C/C=C/S(=O)(=O)c1ccc(C2(C(=O)Nc3ccccc3)CCC2)cc1	0.12	0.17	0.35	0.39	–
CC(C)(c1ccc(S(=O)(=O)/C=C/C#N)cc1)c1nnc(C2CCCCC2)o1	0.13	0.02	0.27	0.28	–
CC(C)(C(=O)N1CCCCC1)c1ccc(S(=O)(=O)/C=C/C#N)cc1	0.25	0.08	0.51	0.51	–
COc1cccc(NC(=O)COc2ccc(S(=O)(=O)/C=C/C#N)cc2C(C)(C)C)c1	0.17	0.03	0.37	0.29	–
CC(C)(C(=O)NCC(F)F)c1ccc(S(=O)(=O)/C=C/C#N)cc1	0.82	0.86	0.81	1.13	–
CC(C)(C(=O)NCc1ccccc1F)c1ccc(S(=O)(=O)/C=C/C#N)cc1	0.15	0.03	0.2	0.3	–
N#C/C=C/S(=O)(=O)c1ccc(C2(C(=O)NC3CCCCC3)CC2)cc1	0.28	0.09	0.34	0.23	–
